In ChEMBL document CHEMBL1143592, “N-terminal sugar conjugation and C-terminal Thr-for-Thr(ol) exchange in radioiodinated Tyr3-octreotide: effect on cellular ligand trafficking in vitro and tumor accumulation in vivo” (J Med Chem, 2005):
pEC50, pIC50: −log10 of the molar value.

Legend:
Type in all cases: cell-based
[1] = biological target: T1, Somatostatin receptor type 3 (Homo sapiens, UniProt P32745); experiment: In vitro inhibition of [125I][Leu8,D-Trp22,Tyr25] somatostatin 28 binding to human somatostatin receptor type 3 expressed in CCL39 cells; (n=4)
In short: (§1)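 Receptor autoradiography on sections of cell membrane pellets from CHO-K1 (sst1, sst5) or CCL39 (sst2–4) cells stably expressing the human subtype. Full displacement of [125I][Leu8,D-Trp22,Tyr25]somatostatin 28 by unlabeled peptide, 0.1–1000 nM, with somatostatin 28 run in parallel as control. IC50 derived by computer-assisted image analysis, quantified against cross-calibrated [125I] tissue standards.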

[2] = biological target: T2, Somatostatin receptor type 1 (Homo sapiens, UniProt P30872); experiment: In vitro inhibition of [125I][Leu8,D-Trp22,Tyr25] somatostatin 28 binding to human somatostatin receptor type 1 expressed in CHO-K1 cells; (n=7); in short: as §1
[3] = biological target: T3, Somatostatin receptor type 4 (Homo sapiens, UniProt P31391); experiment: In vitro inhibition of [125I][Leu8,D-Trp22,Tyr25] somatostatin 28 binding to human somatostatin receptor type 4 expressed in CCL39 cells; (n=6)
[4] = biological target: Somatostatin receptor type 5 (Homo sapiens, UniProt P35346); experiment: In vitro inhibition of [125I][Leu8,D-Trp22,Tyr25] somatostatin 28 binding to human somatostatin receptor type 5 expressed in CHO-K1 cells; (n=6)
[5] = biological target: Somatostatin receptor type 2 (Homo sapiens, UniProt P30874); experiment: Relative effective concentration against human somatostatin receptor type 2 expressed in CHO cells; (n=3)
In short: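 Dual-tracer internalization in CHO cells stably expressing N-terminally tagged hsst2 (90000–120000 cells/well, plated the day before). Acid wash at pH 5 removed surface-bound activity; nonspecific uptake was taken with 5 µM TOC; triplicates. EC50 is expressed relative to [125I]TOC.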

[6] = biological target: T2, Somatostatin receptor type 1; experiment: In vitro inhibition of [125I][Leu8,D-Trp22,Tyr25] somatostatin 28 binding to human somatostatin receptor type 1 expressed in CHO-K1 cells; (n=5)
[7] = biological target: T3, Somatostatin receptor type 4; experiment: In vitro inhibition of [125I][Leu8,D-Trp22,Tyr25] somatostatin 28 binding to human somatostatin receptor type 4 expressed in CCL39 cells; (n=5)
[8] = biological target: T1, Somatostatin receptor type 3; experiment: In vitro inhibition of [125I][Leu8,D-Trp22,Tyr25] somatostatin 28 binding to human somatostatin receptor type 3 expressed in CCL39 cells; (n=5)
[9] = biological target: T2, Somatostatin receptor type 1; experiment: In vitro inhibitory concentration against somatostatin receptor type 1 expressed in CHO-K1 cells using [125I][Leu8,D-Trp22,Tyr25] somatostatin 28 as radioligand; (n=2); in short: as §1
[10] = biological target: T3, Somatostatin receptor type 4; experiment: In vitro inhibition of [125I][Leu8,D-Trp22,Tyr25] somatostatin 28 binding to human somatostatin receptor type 4 expressed in CCL39 cells; (n=2); in short: as §1
[11] = biological target: T1, Somatostatin receptor type 3; experiment: In vitro inhibition of [125I][Leu8,D-Trp22,Tyr25] somatostatin 28 binding to human somatostatin receptor type 3 expressed in CCL39 cells; (n=2); in short: as §1

Somatostatin receptor type 2, sequence (P30874 whole entry): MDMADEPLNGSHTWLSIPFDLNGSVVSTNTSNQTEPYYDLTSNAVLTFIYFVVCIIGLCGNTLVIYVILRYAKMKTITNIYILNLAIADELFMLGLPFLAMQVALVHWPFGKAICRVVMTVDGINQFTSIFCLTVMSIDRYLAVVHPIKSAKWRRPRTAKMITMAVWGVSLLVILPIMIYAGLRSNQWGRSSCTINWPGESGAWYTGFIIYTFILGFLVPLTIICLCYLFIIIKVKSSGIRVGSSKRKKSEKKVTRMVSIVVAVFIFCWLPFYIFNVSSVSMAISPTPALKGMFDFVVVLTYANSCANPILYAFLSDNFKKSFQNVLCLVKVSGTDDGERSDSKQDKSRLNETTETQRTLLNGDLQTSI
T2 sequence (P30872 whole entry): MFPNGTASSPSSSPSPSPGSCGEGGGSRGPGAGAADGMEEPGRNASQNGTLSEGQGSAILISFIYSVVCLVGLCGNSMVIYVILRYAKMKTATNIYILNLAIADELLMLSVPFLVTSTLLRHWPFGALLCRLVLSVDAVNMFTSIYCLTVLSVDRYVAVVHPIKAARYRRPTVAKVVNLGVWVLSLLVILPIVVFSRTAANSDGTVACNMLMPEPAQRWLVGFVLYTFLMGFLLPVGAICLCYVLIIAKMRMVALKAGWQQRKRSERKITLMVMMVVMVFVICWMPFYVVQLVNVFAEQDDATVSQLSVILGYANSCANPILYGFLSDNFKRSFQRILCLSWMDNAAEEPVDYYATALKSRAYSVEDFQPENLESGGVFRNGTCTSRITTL
T3 sequence (P31391 whole entry): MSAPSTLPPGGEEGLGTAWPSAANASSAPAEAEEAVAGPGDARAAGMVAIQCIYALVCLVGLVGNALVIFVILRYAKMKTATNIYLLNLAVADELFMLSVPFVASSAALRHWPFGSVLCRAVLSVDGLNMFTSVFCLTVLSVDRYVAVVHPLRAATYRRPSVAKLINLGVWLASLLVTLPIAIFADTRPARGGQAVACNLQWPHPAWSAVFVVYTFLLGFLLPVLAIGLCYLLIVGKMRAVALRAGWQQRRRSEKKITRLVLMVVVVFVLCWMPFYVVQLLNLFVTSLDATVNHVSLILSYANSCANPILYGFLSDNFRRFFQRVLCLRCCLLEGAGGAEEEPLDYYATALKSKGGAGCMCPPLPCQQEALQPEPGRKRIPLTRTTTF
T1 sequence (P32745 whole entry): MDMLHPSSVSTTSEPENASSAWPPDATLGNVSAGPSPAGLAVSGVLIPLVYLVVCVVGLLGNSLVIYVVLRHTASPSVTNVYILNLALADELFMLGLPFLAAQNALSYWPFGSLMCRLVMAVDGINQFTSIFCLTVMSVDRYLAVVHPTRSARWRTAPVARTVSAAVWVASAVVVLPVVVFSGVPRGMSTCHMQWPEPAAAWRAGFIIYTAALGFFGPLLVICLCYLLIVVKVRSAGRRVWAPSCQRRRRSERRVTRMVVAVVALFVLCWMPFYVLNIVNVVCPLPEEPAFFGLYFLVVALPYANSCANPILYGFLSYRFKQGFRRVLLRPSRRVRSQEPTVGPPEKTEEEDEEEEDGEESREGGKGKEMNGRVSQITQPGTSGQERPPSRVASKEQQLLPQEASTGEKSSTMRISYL
Somatostatin receptor type 5, sequence (P35346 whole entry): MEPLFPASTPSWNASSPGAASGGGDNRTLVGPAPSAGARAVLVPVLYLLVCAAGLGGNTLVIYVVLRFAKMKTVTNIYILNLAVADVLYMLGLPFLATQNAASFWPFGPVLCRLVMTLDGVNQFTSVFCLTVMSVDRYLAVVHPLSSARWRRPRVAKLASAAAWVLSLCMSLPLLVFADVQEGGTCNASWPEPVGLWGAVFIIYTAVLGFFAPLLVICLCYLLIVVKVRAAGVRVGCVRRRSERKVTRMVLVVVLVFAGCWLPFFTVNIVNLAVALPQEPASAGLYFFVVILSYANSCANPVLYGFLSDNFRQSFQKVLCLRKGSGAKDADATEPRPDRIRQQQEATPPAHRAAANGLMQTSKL

C[C@@H](O)[C@@H]1NC(=O)[C@H](CCCCN)NC(=O)[C@@H](Cc2c[nH]c3ccccc23)NC(=O)[C@H](Cc2ccc(O)cc2)NC(=O)[C@@H](NC(=O)[C@@H](Cc2ccccc2)NC(=O)CN2CCN(CC(=O)O)CCN(CC(=O)O)CCN(CC(=O)O)CC2)CSSC[C@@H](C(=O)N[C@H](CO)[C@@H](C)O)NC1=O [EDOTREOTIDE]
pIC50 [1]: 6.06 | pIC50 [2]: < 5.00 | pIC50 [3]: < 6.00 | pIC50 [4]: 6.41

C[C@@H](O)[C@H](CO)NC(=O)[C@@H]1CSSC[C@H](NC(=O)[C@@H](Cc2ccccc2)NC[C@]2(O)OC[C@H](O)[C@@H](O)[C@@H]2O)C(=O)N[C@@H](Cc2ccc(O)c([123I])c2)C(=O)N[C@H](Cc2c[nH]c3ccccc23)C(=O)N[C@@H](CCCCN)C(=O)N[C@@H]([C@@H](C)O)C(=O)N1
pEC50 ([5]; cho): 8.84

C[C@H](O)[C@@H](CO)NC(=O)[C@@H]1CSSC[C@H](NC(=O)[C@H](N)Cc2ccccc2)C(=O)N[C@@H](Cc2ccc(O)c(I)c2)C(=O)N[C@H](Cc2c[nH]c3ccccc23)C(=O)N[C@@H](CCCCN)C(=O)N[C@@H]([C@@H](C)O)C(=O)N1
pIC50 [6]: < 6.00 | pIC50 [7]: 6.14 | pIC50 [8]: 6.73

C[C@@H](O)[C@H](NC(=O)[C@@H]1CSSC[C@H](NC(=O)[C@@H](Cc2ccccc2)NC[C@]2(O)OC[C@H](O)[C@@H](O[C@@H]3O[C@@H](CO)[C@@H](O)[C@H](O)[C@@H]3O)[C@@H]2O)C(=O)N[C@@H](Cc2ccc(O)c([123I])c2)C(=O)N[C@H](Cc2c[nH]c3ccccc23)C(=O)N[C@@H](CCCCN)C(=O)N[C@@H]([C@@H](C)O)C(=O)N1)C(=O)O
pEC50 ([5]; cho): 8.67

C[C@@H](O)[C@H](NC(=O)[C@@H]1CSSC[C@H](NC(=O)[C@@H](Cc2ccccc2)NC[C@]2(O)OC[C@H](O)[C@@H](O[C@@H]3O[C@@H](CO)[C@@H](O[C@@H]4O[C@@H](CO)[C@@H](O)[C@H](O)[C@@H]4O)[C@H](O)[C@@H]3O)[C@@H]2O)C(=O)N[C@@H](Cc2ccc(O)c([123I])c2)C(=O)N[C@H](Cc2c[nH]c3ccccc23)C(=O)N[C@@H](CCCCN)C(=O)N[C@@H]([C@@H](C)O)C(=O)N1)C(=O)O
pEC50 ([5]; cho): 8.74

C[C@@H](O)[C@H](NC(=O)[C@@H]1CSSC[C@H](NC(=O)[C@H](N)Cc2ccccc2)C(=O)N[C@@H](Cc2ccc(O)c([123I])c2)C(=O)N[C@H](Cc2c[nH]c3ccccc23)C(=O)N[C@@H](CCCCN)C(=O)N[C@@H]([C@@H](C)O)C(=O)N1)C(=O)O
pEC50 [5]: 8.77

C[C@H](O)[C@@H](CO)NC(=O)[C@@H]1CSSC[C@H](NC(=O)[C@H](N)Cc2ccccc2)C(=O)N[C@@H](Cc2ccc(O)cc2)C(=O)N[C@H](Cc2c[nH]c3ccccc23)C(=O)N[C@@H](CCCCN)C(=O)N[C@@H]([C@@H](C)O)C(=O)N1
pIC50 [9]: < 6.00 | pIC50 [10]: 6.46 | pIC50 [11]: 6.48

C[C@@H](O)[C@H](CO)NC(=O)[C@@H]1CSSC[C@H](NC(=O)[C@@H](Cc2ccccc2)NC[C@]2(O)OC[C@H](O)[C@@H](O[C@@H]3O[C@@H](CO)[C@@H](O)[C@H](O)[C@@H]3O)[C@@H]2O)C(=O)N[C@@H](Cc2ccc(O)c([123I])c2)C(=O)N[C@H](Cc2c[nH]c3ccccc23)C(=O)N[C@@H](CCCCN)C(=O)N[C@@H]([C@@H](C)O)C(=O)N1
pEC50 ([5]; cho): 8.95
